According to ChEMBL document CHEMBL5257036, “Benzophenone-nucleoside derivatives as telomerase inhibitors: Design, synthesis and anticancer evaluation in vitro and in vivo” (Eur J Med Chem, 2016):
Active and inactive are the calls of the source. The calls are words filed in the database; no cut-off is given here.

Tests used:
SGC-7901 = experiment: Antiproliferative activity against human SGC-7901 cells measured after 48 hrs by MTT assay; format: functional, cell-based; details: SGC-7901, 48 h
Procedure, shortened: (§1)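 Cells grown to log phase in RPMI 1640 with 10% FBS, seeded at 3 × 10⁴ cells/mL, and preincubated 24 h at 37 °C, 5% CO₂. Compounds were added at pre-set concentrations to 6 wells each, with doxorubicin as reference, and exposed for 48 h. MTT was then added and absorbance read at 570 nm.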

HepG2 = experiment: Antiproliferative activity against human HepG2 cells measured after 48 hrs by MTT assay; format: functional, cell-based; details: HepG2, 48 h; procedure, shortened: as §1
HeLa = experiment: Antiproliferative activity against human HeLa cells measured after 48 hrs by MTT assay; format: functional, cell-based; procedure, shortened: as §1
SMMC-7721 = experiment: Antiproliferative activity against human SMMC-7721 cells measured after 48 hrs by MTT assay; format: functional, cell-based; details: SMMC-7721, 48 h; procedure, shortened: as §1
[1] = molecular target: T1, Telomerase reverse transcriptase (Homo sapiens, UniProt O14746); experiment: Inhibition of telomerase activity in human SGC-7901 cells at 0.082 to 60 ug/mL incubated for 24 hrs by TRAP-PCR-ELISA assay; details: dose 0.082-60 ug/mL
[2] = molecular target: T1, Telomerase reverse transcriptase; experiment: Inhibition of telomerase activity in human SGC-7901 cells incubated for 24 hrs by TRAP-PCR-ELISA assay; format: cell-based
Procedure, shortened: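 Extract was mixed with TRAP reaction mix, incubated 25 °C for 30 min, then 35 PCR cycles (94/50/72 °C). Products detected by anti-DIG-peroxidase ELISA at 490 nm; mean ± SD.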

T1 sequence (O14746 whole entry): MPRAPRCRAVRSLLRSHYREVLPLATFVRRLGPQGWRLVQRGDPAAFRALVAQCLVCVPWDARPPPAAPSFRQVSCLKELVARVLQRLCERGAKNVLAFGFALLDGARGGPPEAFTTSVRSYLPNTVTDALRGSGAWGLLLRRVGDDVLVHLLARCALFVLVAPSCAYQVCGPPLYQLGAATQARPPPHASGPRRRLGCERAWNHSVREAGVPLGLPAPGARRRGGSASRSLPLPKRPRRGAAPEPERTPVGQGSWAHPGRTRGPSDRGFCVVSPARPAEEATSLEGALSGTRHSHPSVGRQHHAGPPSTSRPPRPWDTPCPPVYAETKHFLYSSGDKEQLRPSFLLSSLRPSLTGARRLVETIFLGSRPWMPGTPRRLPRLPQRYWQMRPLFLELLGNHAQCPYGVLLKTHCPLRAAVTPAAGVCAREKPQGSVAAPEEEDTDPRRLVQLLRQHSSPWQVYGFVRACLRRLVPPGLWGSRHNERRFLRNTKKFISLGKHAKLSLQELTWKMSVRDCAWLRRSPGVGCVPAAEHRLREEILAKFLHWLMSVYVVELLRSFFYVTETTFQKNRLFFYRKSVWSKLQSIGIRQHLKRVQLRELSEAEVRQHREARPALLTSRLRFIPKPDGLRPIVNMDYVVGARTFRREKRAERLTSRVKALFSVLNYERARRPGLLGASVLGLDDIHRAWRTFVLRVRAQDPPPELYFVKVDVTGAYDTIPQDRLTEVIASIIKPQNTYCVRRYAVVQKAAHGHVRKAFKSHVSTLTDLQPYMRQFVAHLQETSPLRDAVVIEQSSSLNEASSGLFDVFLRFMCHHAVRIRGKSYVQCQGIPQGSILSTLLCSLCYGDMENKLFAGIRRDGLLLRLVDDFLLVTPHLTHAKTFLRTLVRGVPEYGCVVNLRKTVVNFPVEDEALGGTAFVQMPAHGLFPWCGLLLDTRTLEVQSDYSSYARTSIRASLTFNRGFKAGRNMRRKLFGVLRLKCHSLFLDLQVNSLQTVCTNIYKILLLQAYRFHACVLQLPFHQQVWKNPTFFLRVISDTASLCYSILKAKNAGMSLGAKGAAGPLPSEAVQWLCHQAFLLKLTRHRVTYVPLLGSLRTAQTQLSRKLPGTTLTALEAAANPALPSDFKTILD

Row | SMILES | IC50 (SGC-7901) [µM] | IC50 (HepG2) [µM] | IC50 (HeLa) [µM] | IC50 (SMMC-7721) [µM] | inhibition [1] | IC50 [2] [µM]
1 | COc1ccc(C(=O)c2ccc(F)cc2)cc1OCC(=O)OC[C@@H]1C=C[C@H](n2cc(C)c(=O)[nH]c2=O)O1 | 29.1 | 38 | 36.3 | 40.3 |  | 
2 | COc1ccc(C(=O)c2cc(Br)ccc2Cl)cc1OCC(=O)OC[C@@H]1C=C[C@H](n2cc(C)c(=O)[nH]c2=O)O1 |  |  |  |  | inactive | 
3 | COc1ccc(C(=O)c2cc(OC)c(OC)c(OC)c2)cc1OCC(=O)OC[C@@H]1C=C[C@H](n2cc(C)c(=O)[nH]c2=O)O1 | 23.4 | 15 | 12.8 | 21.2 |  | 
4 | COc1ccc(C(=O)c2ccc([N+](=O)[O-])cc2)cc1OC(=O)CCC(=O)OC[C@@H]1C=C[C@H](n2cc(C)c(=O)[nH]c2=O)O1 | 10.2 | 24 | 21.1 | 30.5 |  | 28.9
5 | COc1cc(OC)c(C(=O)c2ccc(OC)c(OC(=O)CCC(=O)OC[C@@H]3C=C[C@H](n4cc(C)c(=O)[nH]c4=O)O3)c2)cc1OC | 2.27 | 6.85 | 2.65 | 2.86 |  | 6.43
6 | COc1ccc(C(=O)c2cccc(Cl)c2)cc1OC(=O)CCC(=O)OC[C@@H]1C=C[C@H](n2cc(C)c(=O)[nH]c2=O)O1 | 4.19 | 11.1 | 6.51 | 3.21 |  | 
